From PubChem
The sample as a whole holds a higher share of hits than the screen did.
Pf Dd2 inh: inhibitors of Plasmodium falciparum Dd2 growth; P. falciparum Dd2 growth, SYBR Green, 72 h; hits give low values; activity change, % at 10 µM; hit rate 2.3% among 94,000; AID 1159554; in the data active means activity change below about -80%; inconclusive means no clear call, values can overlap the other calls
KDM4C inh: blocks human GASC-1 (KDM4C) demethylase activity; Q9H3R0; GST-KDM4C 2-372, H3K9me3 peptide, LANCE TR-FRET; inhibition, % at 12.5 µM; hit rate 0.15% among 96,000;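 active means mean replicate inhibition above about 25%, with at least 55% of replicates also reaching it, limit read from the data, passing the limit was not always enough; inconclusive means only one of those two conditions met; inactive means neither condition met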
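material = GST-tagged GASC-1 (JMJD2C) catalytic fragment, aa 2-372 | amount = enzyme final amount 10 nM | medium = HEPES buffer, pH 7.5, plus ascorbate | also added = H3K9me3 peptide substrate, Fe(II), 2-oxoglutarate | dosing = single dose | times = 30 min demethylation and 1 h detection at room temperature | detection = LANCE TR-FRET | read-out basis = Fall in 671/618 emission ratio as inhibition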
IDH1 mut inh: IDH1 R132H (human) inhibition; O75874; IDH1 R132H reductase, diaphorase/resazurin fluorescence, 60 min; inhibition, % at 10 µM; hit rate 0.18% among 70,000; AID 624101; in the data active means inhibition above about 34%; inconclusive means no clear call, values can overlap the other calls; inactive means below about 11%
Target sequence (O75874 whole entry R132H): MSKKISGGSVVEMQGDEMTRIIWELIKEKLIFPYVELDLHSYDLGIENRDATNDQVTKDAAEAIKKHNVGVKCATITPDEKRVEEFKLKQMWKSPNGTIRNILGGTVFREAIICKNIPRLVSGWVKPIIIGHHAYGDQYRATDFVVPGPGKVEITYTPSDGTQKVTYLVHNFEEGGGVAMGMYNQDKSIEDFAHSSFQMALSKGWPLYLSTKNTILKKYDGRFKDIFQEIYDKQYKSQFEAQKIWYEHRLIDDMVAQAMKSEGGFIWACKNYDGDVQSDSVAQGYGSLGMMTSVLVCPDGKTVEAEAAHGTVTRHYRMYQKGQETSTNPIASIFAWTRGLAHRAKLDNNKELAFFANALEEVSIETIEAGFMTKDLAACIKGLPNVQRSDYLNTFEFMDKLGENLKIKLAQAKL
Numbers stand for hits; - = inactive; ? = inconclusive; . = no result shown.

SMILES | Pf Dd2 inh | KDM4C inh | IDH1 mut inh
COc1ccc(NC(=O)N(C)C[C@H]2OCCCC[C@H](C)Oc3ccc(NC(=O)Cc4ccccc4)cc3C(=O)N([C@H](C)CO)C[C@H]2C)cc1 | -87 | - | .
CCc1cnc(N2[C@H](C#N)[C@H](c3ccc(-c4cccc(F)c4)cc3)[C@H]2CO)s1 | - | - | .
C[C@H]1CN([C@@H](C)CO)S(=O)(=O)c2ccc(C#Cc3cccnc3)cc2O[C@H]1CN(C)CC1CC1 | - | - | .
C[C@H](CO)N1C[C@H](C)[C@H](CN(C)C(=O)Nc2ccc3c(c2)OCO3)Oc2ccc(NC(=O)Cc3cn(C)c4ccccc34)cc2C1=O | - | - | -
CN1CCN(C(=O)C[C@H]2C[C@@H]3c4cc(NC(=O)Nc5ccc(C(F)(F)F)cc5)ccc4O[C@@H]3[C@@H](CO)O2)CC1 | -85 | - | -
C[C@@H]1CN([C@@H](C)CO)C(=O)c2c(c3ccccc3n2C)-c2ccccc2CO[C@@H]1CN(C)S(=O)(=O)c1cccc(F)c1 | - | - | -
C[C@H](CO)N1C[C@H](C)[C@@H](CN(C)Cc2cccnc2)OCc2cn(nn2)CCCC1=O | - | - | -
Cc1cccc(S(=O)(=O)N(C)C[C@H]2OCc3ccccc3-c3c(n(C)c4ccccc34)C(=O)N([C@@H](C)CO)C[C@H]2C)c1 | -84.5 | - | -
C[C@H]1CN([C@@H](C)CO)C(=O)Cc2cc(NS(=O)(=O)c3ccc(Cl)cc3)ccc2O[C@H]1CN(C)S(=O)(=O)c1ccc(Cl)cc1 | - | - | -
COc1ccc(NC(=O)N(C)C[C@@H]2OCCCC[C@@H](C)Oc3ccc(NC(=O)Cc4ccccc4)cc3C(=O)N([C@@H](C)CO)C[C@@H]2C)cc1 | - | - | .
CO[C@@H]1CN(C)C(=O)c2ccc(NC(=O)c3ccccc3)cc2OC[C@H](C)NC[C@@H]1C | - | - | -
Cc1noc(C)c1S(=O)(=O)N(C)C[C@H]1OCCCC[C@@H](C)Oc2ccc(NC(=O)CCCCCC(=O)Nc3ccccc3N)cc2C(=O)N([C@@H](C)CO)C[C@@H]1C | -81.2 | - | -
COc1ccc2c3c([nH]c2c1)[C@H](CO)N(Cc1cccc(Cl)c1)CC31CCN(C(C)=O)CC1 | -89.1 | - | .
C[C@H]1CN([C@@H](C)CO)C(=O)c2cc(-c3cncnc3)cnc2O[C@@H]1CN(C)C(=O)c1ccccc1F | - | - | -
Cc1noc(C)c1NC(=O)Nc1ccc2c(c1)C(=O)N([C@@H](C)CO)C[C@H](C)[C@@H](CN(C)Cc1ccc(Cl)c(Cl)c1)OCCCC[C@@H](C)O2 | -85.3 | - | .
O=C(c1ccc(F)cc1)N1CC(=O)N2[C@H](C1)[C@H](c1ccc(C#Cc3ccc(F)cc3)cc1)[C@@H]2CO | - | - | .
C[C@H](CO)N1C[C@H](C)[C@H](CN(C)Cc2ccccn2)Oc2ncc(C#CCN(C)C)cc2C1=O | - | - | -
C[C@@H]1CN([C@H](C)CO)C(=O)c2cc(Br)cnc2O[C@H]1CN(C)C(=O)c1ccc(F)cc1 | - | - | -
C[C@H](CO)N1C[C@H](C)[C@@H](CN(C)C(=O)NC2CCCCC2)Oc2ccc(NS(C)(=O)=O)cc2CC1=O | - | - | -
Cc1cccc(-c2ccc([C@@H]3[C@H](CO)N4CCCCN(S(=O)(=O)c5cccs5)C[C@@H]34)cc2)c1 | - | - | .
Cc1noc(C)c1NC(=O)Nc1cccc2c1O[C@@H](CN(C)C)[C@@H](C)CN([C@@H](C)CO)C2=O | - | - | -
Cc1ccc(NC(=O)CSc2nc3ccccc3o2)cc1Cl | . | . | -
CCC(=O)Nc1ccc2c(c1)OC[C@H](C)N(Cc1cncnc1)C[C@@H](C)[C@H](OC)CN(C)C2=O | - | - | -
C[C@@H]1CN([C@H](C)CO)C(=O)c2cc(NC(=O)Nc3ccc(C(F)(F)F)cc3)ccc2O[C@@H]1CN(C)S(=O)(=O)c1cn(C)cn1 | - | - | -
C[C@@H]1CCCCO[C@H](CN(C)Cc2ccc(Cl)c(Cl)c2)[C@@H](C)CN([C@@H](C)CO)C(=O)c2cc(NC(=O)c3ccccc3)ccc2O1 | -89.8 | - | -
SMILES | Pf Dd2 inh | KDM4C inh | IDH1 mut inh
CO[C@@H]1CN(C)C(=O)c2cc(NS(=O)(=O)c3ccc(-c4ccccc4)cc3)ccc2OC[C@@H](C)NC[C@@H]1C | - | - | -
C[C@@H]1CCCCO[C@H](CN(C)C(=O)Cc2ccccc2)[C@@H](C)CN([C@@H](C)CO)C(=O)c2cc(NC(=O)Nc3ccc4c(c3)OCO4)ccc2O1 | -83.8 | - | .
COc1ccc(S(=O)(=O)N(C)C[C@@H]2Oc3ncc(C#CC(C)(C)O)cc3C(=O)N([C@H](C)CO)C[C@@H]2C)cc1 | - | - | -
O=C(Nc1ccc(Cl)c(Cl)c1)N[C@@H]1CC[C@@H](CCn2cc(C3CCCCC3)nn2)O[C@H]1CO | - | - | -
COC(=O)C[C@@H]1C[C@@H]2c3cc(NC(=O)Nc4ccccc4F)ccc3O[C@@H]2[C@@H](CO)O1 | - | 41 | 81
CCCC(=O)Nc1ccc2c(c1)OC[C@@H](C)N(Cc1ccc(F)cc1)C[C@@H](C)[C@H](OC)CN(C)C2=O | -87 | - | .
CO[C@H]1CN(C)C(=O)c2ccc(NS(=O)(=O)c3cccc(Cl)c3)cc2OC[C@@H](C)NC[C@H]1C | - | 43 | 72
C[C@@H]1CN([C@@H](C)CO)S(=O)(=O)c2ccc(-c3cccc(C(=O)N(C)C)c3)cc2O[C@@H]1CN(C)Cc1ccc2c(c1)OCO2 | - | - | -
O=C(Nc1cccc(Cl)c1)N[C@H]1CC[C@@H](CCNC(=O)C2CC2)O[C@H]1CO | - | - | -
O=C(CN1CCOCC1)NCC[C@H]1CC[C@H](NC(=O)Nc2ccc(F)cc2)[C@H](CO)O1 | - | 69 | 73
COc1ccc2c3c([nH]c2c1)[C@@H](CO)NCC31CN(C(=O)c2ccccc2)C1 | - | - | .
C[C@@H]1CN([C@H](C)CO)C(=O)c2cc(-c3ccncc3)cnc2O[C@H]1CN(C)C(=O)C1CC1 | - | - | .
C[C@@H]1CN([C@@H](C)CO)C(=O)CCCn2nncc2CO[C@@H]1CN(C)S(=O)(=O)c1cccc(C#N)c1 | - | - | .
COc1cccc(C#Cc2ccc3c(c2)O[C@H](CN(C)S(=O)(=O)c2ccccc2F)[C@H](C)CN([C@H](C)CO)S3(=O)=O)c1 | - | - | -
C[C@@H]1CCCCO[C@H](CN(C)S(=O)(=O)c2ccc(Cl)cc2)[C@@H](C)CN([C@@H](C)CO)C(=O)c2cc(NC(=O)Nc3ccc4c(c3)OCO4)ccc2O1 | -83 | - | .
COc1ccccc1C#Cc1ccc([C@H]2[C@@H](CO)N(C(=O)C3CCCCC3)[C@H]2C#N)cc1 | -91 | - | -
O=C(NC[C@H]1CC[C@H]2[C@H](CN2C(=O)C2CC2)O1)c1cnccn1 | - | . | .
O=C(O)C[C@@H]1C[C@H]2c3cc(NC(=O)Nc4ccccc4F)ccc3O[C@H]2[C@H](CO)O1 | - | - | -
COc1ccc2c(c1)OC(C(=O)c1ccccc1)C2=O (stereo not given) | . | . | -
C[C@@H]1CCCCO[C@H](CN(C)CC2CC2)[C@H](C)CN([C@@H](C)CO)C(=O)c2cc(NC(=O)c3ccccc3)ccc2O1 | -84.4 | - | .
CCCN(C)C[C@H]1OCCCC[C@H](C)Oc2ccc(NS(=O)(=O)c3c(C)noc3C)cc2C(=O)N([C@H](C)CO)C[C@H]1C | - | - | -
C[C@@H]1CN([C@H](C)CO)C(=O)c2cc(NC(=O)CCCN(C)C)ccc2O[C@@H](C)CCCCO[C@@H]1CN(C)C(=O)NC1CCCCC1 | - | - | .
C[C@@H]1CN([C@@H](C)CO)C(=O)c2cccc(NS(=O)(=O)c3ccccc3)c2O[C@H]1CN(C)Cc1ccc(Oc2ccccc2)cc1 | -83 | - | -
